These results are taken from ChEMBL document CHEMBL1144717, “1-(2-Carboxyindol-5-yloxy)propan-2-ones as inhibitors of human cytosolic phospholipase A2alpha: synthesis, biological activity, metabolic stability, and solubility” (Bioorg Med Chem, 2008).

Converted amounts (≈) assume the structure as drawn. The source made the active and inactive calls. No cut-off for these calls is given here. A value given as a limit tells only on which side of the number the result lay.

For series [1], the target named is T1, Cytosolic phospholipase A2 (Homo sapiens) (UniProt P47712).
T1 sequence (whole entry): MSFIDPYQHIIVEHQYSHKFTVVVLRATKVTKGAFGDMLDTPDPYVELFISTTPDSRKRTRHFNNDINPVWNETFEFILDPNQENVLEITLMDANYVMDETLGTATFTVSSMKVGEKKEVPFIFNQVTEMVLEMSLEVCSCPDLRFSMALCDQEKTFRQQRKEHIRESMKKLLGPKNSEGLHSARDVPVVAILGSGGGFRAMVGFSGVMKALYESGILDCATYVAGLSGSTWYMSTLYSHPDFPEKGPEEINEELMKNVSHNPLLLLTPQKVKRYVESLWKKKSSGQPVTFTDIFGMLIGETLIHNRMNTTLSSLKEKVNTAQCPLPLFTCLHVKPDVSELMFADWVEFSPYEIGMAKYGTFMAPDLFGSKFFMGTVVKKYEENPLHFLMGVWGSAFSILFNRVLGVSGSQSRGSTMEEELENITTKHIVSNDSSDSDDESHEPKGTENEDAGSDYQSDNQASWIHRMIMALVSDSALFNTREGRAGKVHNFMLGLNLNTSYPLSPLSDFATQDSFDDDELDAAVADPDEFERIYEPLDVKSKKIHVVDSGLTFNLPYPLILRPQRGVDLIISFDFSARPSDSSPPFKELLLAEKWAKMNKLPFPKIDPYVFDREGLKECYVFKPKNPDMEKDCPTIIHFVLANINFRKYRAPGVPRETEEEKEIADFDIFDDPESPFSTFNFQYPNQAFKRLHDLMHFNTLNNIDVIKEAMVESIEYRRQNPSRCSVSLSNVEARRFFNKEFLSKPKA
Description: Inhibition of cPLA2-alpha in TPA-stimulated intact human platelets assessed as liberation of arachidonic acid at 10 um after 60 mins. In outline:
(§1)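 Human platelets from buffy coat, washed in PBS/EDTA and resuspended in PBS (0.1 M, pH 7.4) at about 10⁸ cells/mL. Preincubated 5 min at 37 °C with ETYA (final 10 µM) and compound in DMSO, then CaCl₂ added for a further 5 min. Stimulated with TPA (final 2 µM) for 60 min at 37 °C. Released arachidonic acid quantified by SPE then RP-HPLC, UV 200 nm, against an internal standard.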

Series [2] has as its target T1, Cytosolic phospholipase A2 (Homo sapiens). The series can be described thus: Inhibition of human platelet cPLA2-alpha activity at 10 uM. In outline: (§2)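 cPLA₂α isolated from human platelets. Incubated 60 min. Arachidonic acid released, with and without compound, measured by RP-HPLC with UV 200 nm after SPE cleanup, using an internal standard. Values are means of at least two independent determinations.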

The target of series [3] is T2, Cytosolic phospholipase A2 (Homo sapiens, UniProt P47712).
T2 sequence (P47712 whole entry): T1 sequence (whole entry)
Description: Inhibition of human platelet cPLA2-alpha activity. In outline: as §2

The nature of series [4]: Solubility in sodium phosphate buffer at pH 7.4. Type of series: physicochemical. In outline: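 Supernatant diluted with acetonitrile and phosphoric acid, then quantified by RP-HPLC at 240 nm against a calibration curve. Mean ± SD, n = 3 (n = 2 for values <1 µg/mL).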
The target of series [5] is T2, Cytosolic phospholipase A2. The series can be described thus: Inhibition of cPLA2-alpha in TPA-stimulated intact human platelets assessed as liberation of arachidonic acid after 60 mins. An outline of the steps: as §1
Series [6] is described as follows: Metabolic stability in rat liver microsomes at 20 uM after 30 mins in presence of NADPH by reverse phased HPLC relative to control. The settings on record: read-out: Stability. Type of series: ADME, Microsome. In outline:
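Rat liver microsomes at 5.7 mg protein/mL in PBS (0.1 M, pH 7.4); compound final 20 µM from DMSO. Preincubated 5 min at 37 °C, then started with NADPH (12 mM) and MgCl₂ (5 mM) solution. Stopped after 30 min with acetonitrile. Parent ketone peak measured by RP-HPLC at 240 nm and compared with an NADPH-free incubation. Mean of at least two independent determinations.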
For orientation: Liver microsomes are vesicles of endoplasmic reticulum, rich in cytochrome P450 enzymes.

As to `CCCCCCCCc1ccc(OCC(O)COc2ccc3c(c2)cc(C(=O)O)n3CC(=O)O)cc1` (stereo not given), the outcome in series [1] and in series [2] was inactive.

For the compound `CCCCCCCCc1ccc(OCC(O)COc2ccc3c(c2)cc(C(=O)O)n3C)cc1` (stereo not given), the outcome in series [1] and in series [2] was inactive.

The IC50 is the concentration that inhibits the measured activity by half. What is called solubility is how much of the substance goes into solution per volume. A higher solubility goes with a readily soluble substance. `CCCCCCCCc1ccc(OCC(=O)COc2ccc3c(c2)cc(C(=O)O)n3C)cc1`: the half-maximal inhibitory concentration (IC50) in series [3] stood at 1200 nM; in series [5] it was 600 nM. This compound also registered a solubility in series [4] of less than 1 µg/mL. Further, in series [6], the remaining at 0.5 h, 20 µM is less than 5%.

Consider `CCCCCCCCc1ccc(OCC(=O)COc2ccc3c(c2)cc(C(=O)O)n3CCCCCC(=O)O)cc1`, for which the IC50 in series [3] is 600 nM; in series [5], 500 nM. For the same compound, in series [4], the concentration in solution (solubility) was 17 µg/mL (≈ 30.8 µM). Besides, the remaining at 0.5 h, 20 µM in series [6] was less than 5%.

For `CCCCCCCCc1ccc(OCC(=O)COc2ccc3c(c2)cc(C(=O)O)n3Cc2ccc(C(=O)O)cc2)cc1`, the IC50 in series [3] worked out at 1500 nM. Besides, in series [4], the solubility was found to be 13 µg/mL (≈ 22.7 µM). In addition, the remaining at 0.5 h, 20 µM in series [6] came to 15%.

In general, inhibition refers to the drop in the measured response relative to a control, in per cent. Read a low inhibition as little suppression. The compound `CCCCCCCCc1ccc(OCC(=O)COc2ccc3c(c2)cc(C(=O)O)n3CCN(C)C)cc1` registered an IC50 in series [3] of more than 10000 nM. For the same compound, the concentration in solution in series [4] (solubility) was 46 µg/mL (≈ 90.4 µM). In addition, the remaining at 0.5 h, 20 µM in series [6] turned out to be 9%. The same compound registered an inhibition in series [2] of 32%.

Compound `CCCCCCCCc1ccc(OCC(=O)COc2ccc3c(c2)cc(C(=O)O)n3Cc2ccccc2)cc1` gave a concentration for half-maximal inhibition (IC50) in series [3] of 10000 nM. In series [4], this compound registered a solubility of less than 1 µg/mL. In series [6], the remaining at 0.5 h, 20 µM is less than 5%.

On to `CCCCCCCCc1ccc(OCC(=O)COc2ccc3c(c2)cc(C(=O)O)n3CCC)cc1`, for which inhibition in series [3] was half-maximal at 2100 nM (IC50). Moreover, the solubility in series [4] was less than 1 µg/mL. Besides, the remaining at 0.5 h, 20 µM in series [6] is less than 5%.

As to `CCCCCCCCc1ccc(OCC(=O)COc2ccc3c(c2)cc(C(=O)O)n3CC(=O)O)cc1`, the IC50 was 300 nM in series [3] and 1300 nM in series [5]. Further, the solubility in series [4] turned out to be 8.1 µg/mL (≈ 16.3 µM). Besides, the remaining at 0.5 h, 20 µM in series [6] is 18%.

Turning to `CCCCCCCCc1ccc(OCC(=O)COc2ccc3[nH]c(C(=O)O)cc3c2)cc1`, the IC50 in series [3] was determined as 3300 nM. In series [4], this compound came in with a solubility of 8.4 µg/mL (≈ 19.2 µM). Besides, in series [6], the remaining at 0.5 h, 20 µM was less than 5%.

Consider `CCCCCCCCc1ccc(OCC(=O)COc2ccc3c(c2)cc(C(=O)O)n3CCCC(=O)O)cc1`, for which the IC50 came out at 400 nM in series [3] and 300 nM in series [5]. Also, the solubility in series [4] turned out to be 30 µg/mL (≈ 57.3 µM). For the same compound, the remaining at 0.5 h, 20 µM in series [6] is less than 5%.

In series [3], `CCCCCCCCc1ccc(OCC(=O)COc2ccc3c(c2)cc(C(=O)O)n3CCCCCC)cc1` registered a half-inhibitory concentration (IC50) of more than 10000 nM. In series [4], this compound had a solubility of less than 1 µg/mL. In addition, the remaining at 0.5 h, 20 µM in series [6] is less than 5%. The inhibition in series [2] came to 42%.
